TbMetRS inhib = blocks T. brucei methionyl-tRNA synthetase activity; purified T. brucei MetRS, ATP depletion, Kinase-Glo luminescence; actives 0.4% (n = 360,000); inhibition, % at 11.9 µM;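 active = inhibition above a per-plate cutoff of the control wells' mean inhibition plus 3 SD, cut at about 5.5% in these data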;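 note: 0% = DMSO wells median and 100% = median of wells with control inhibitor compound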
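Test system: purified T. brucei MetRS enzyme. Also added: ATP, methionine and E. coli bulk tRNA substrates. Compound: 11.9 µM single point. Schedule: 15 min enzyme-compound preincubation, 2 h reaction, 10 min detection, 25 °C. Signal: luciferase luminescence of residual ATP, Kinase-Glo. Evaluation: percent inhibition versus plate control medians. Controls: DMSO wells, low control.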
ABCB6 inh 2 = blocks the human ABCB6 transporter; Q9NP58; K562-ABCB6 porphyrin accumulation, flow cytometry, 1 h; active compounds read low; fluorescence ratio to DMSO, % at 10 µM; actives 0.19% (n = 360,000);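 active = fluorescence ratio to DMSO below 75%, the collection mean minus 3 SD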;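 note: signal is porphyrin accumulated inside mitochondria; 100% equals median channel fluorescence of DMSO control wells; lower ratio means ABCB6 inhibition with less porphyrin fluorescence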
Granule exo inh = blocks lytic granule exocytosis | TALL-104 LAMP-1 surface exposure, flow cytometry; cells stimulated with thapsigargin and PMA | actives 0.66% (n = 360,000) | inhibition, % at 10 µM;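 active = inhibition above about 55%, limit read from the data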
MC4R barr agon = human MC4R agonism via beta-arrestin. actives 0.98% (n = 360,000). activation, % at 8.9 µM. P32245. U2OS MC4R beta-arrestin complementation, luminescence; percent of melanotan II response, DMSO zero. AID 540308;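 active = activation above a per-plate cutoff, the mean activation of sample wells on that plate plus 3 SD, cut at about 8% in these data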
Target sequence (P32245 whole entry, looked up): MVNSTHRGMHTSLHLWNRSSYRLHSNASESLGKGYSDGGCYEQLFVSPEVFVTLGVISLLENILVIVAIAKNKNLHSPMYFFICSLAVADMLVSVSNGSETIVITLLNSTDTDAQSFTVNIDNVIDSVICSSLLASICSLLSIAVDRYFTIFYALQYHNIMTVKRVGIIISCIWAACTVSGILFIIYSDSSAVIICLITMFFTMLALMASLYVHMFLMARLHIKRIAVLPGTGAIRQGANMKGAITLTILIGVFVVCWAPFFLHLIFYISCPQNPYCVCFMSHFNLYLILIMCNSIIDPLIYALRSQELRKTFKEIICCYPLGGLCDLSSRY
hiPSC survival = enhancers of human iPSC single-cell survival. hiPSC single-cell survival, ATPlite luminescence; 100% = ROCK inhibitor wells, 0% = DMSO. survival enhancement, % at 20 µM. actives 0.044% (n = 360,000); in the data active = survival enhancement above about 18%;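 note: cells exposed to compounds for 16 hours before the ATP read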
MC4R antagonist = antagonists of human melanocortin 4 receptor (MC4R). P32245. MC4R-expressing cells, MTII-stimulated cAMP, LANCE TR-FRET. inhibition, % at 6.5 µM. actives 0.48% (n = 360,000). AID 540295;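 active = inhibition above its plate's cutoff, the mean of tested wells on that plate plus 3 SD, cut at about 29% in these data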;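 note: 0% = Melanotan II alone and 100% = Melanotan II plus saturating MCL0020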
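system = U2OS cells with stable human MC4R expression | also added = Melanotan II challenge after compound preincubation | dosing = one concentration, 6.5 µM nominal | incubation = compound 30 min, challenge 1 h, detection 1 h | measured by = TR-FRET with Eu-cAMP and labeled anti-cAMP, 671 nm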
MC4R barr ag = human MC4R beta-arrestin agonism confirmation; shares compounds with MC4R barr agon; actives 31% (n = 2,400); activation, % at 8.9 µM; AID 602192; U2OS MC4R beta-arrestin recruitment, luminescence; scaled DMSO 0%, Melanotan II 100%;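 active = mean activation across replicates above the hit cutoff set in the earlier primary screen, cut at about 8% in these data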
MOR-DOR barr ag = OPRM1-OPRD1 heterodimer agonism counter-screen | U2OS PathHunter beta-arrestin, beta-gal luminescence; percent of deltorphin B response, DMSO zero | shares compounds with MC4R barr agon | AID 602194 | activation, % at 9.2 µM | actives 5.8% (n = 2,400);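 active = mean activation across replicates exceeds the hit threshold derived in the earlier primary screen, cut at about 18% in these data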;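 note: 100% = deltorphin B at 0.9 µM final and 0% = DMSO alone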
The depositor's hits bear a star; nt = no result given. A selection: hits, their analogues and other compounds. The true share with any hit is near 2.6%.

SMILES	TbMetRS inhib	ABCB6 inh 2	Granule exo inh	MC4R barr agon	hiPSC survival	MC4R antagonist	MC4R barr ag	MOR-DOR barr ag
COc1ccccc1-c1cc(NC(C)=O)c2ncc(-c3ccc(S(C)(=O)=O)cc3)n2c1	-0.3	93.0	-9.2	0.3	4.6	11.0	nt	nt
COc1ccccc1CC(NC(C)=O)C(=O)NC1CCN(C(=O)c2cccc(Cl)c2)CC1 (centres undefined)	-0.2	100.0	2.0	-3.0	-0.2	7.7	nt	nt
C#CCOCCOCCOCCNc1nc(N2CCN(C(=O)CCCCCCCCCCNC(=O)[C@H]([C@@H](C)CC)n3cc(CCCCCN)nn3)CC2)nc(N2CCN(C(=O)CCCCCCCCCCNC(=O)[C@H](CO)n3cc(CCCCCN)nn3)CC2)n1	-0.3	97.0	0.5	-0.6	-1.4	23.1	nt	nt
NC(=O)c1cc(S(=O)(=O)NCCc2ccc(S(N)(=O)=O)cc2)cs1	-0.4	96.0	8.9	1.7	-0.5	12.4	nt	nt
Cc1cc(NC(=O)CCS(=O)(=O)c2nc(-c3ccccc3)cc(C(F)(F)F)n2)no1	1.1	97.0	48.8	-4.1	-5.7	24.6	nt	nt
CCOc1ccc(NC(=NCc2ccc3c(c2)OCO3)SC2CC(=O)N(c3ccccc3)C2=O)cc1 (centres undefined)	-1.0	90.0	2.5	18.1*	0.6	1.1	6.7	6.7
N#Cc1ccccc1N/C=C/C(=O)c1ccc(Cl)cc1	-0.5	97.0	54.6	12.6*	-0.6	2.9	3.4	2.9
CCCCNC(=O)COC(=O)c1c2c(nc3ccccc13)/C(=C/c1cccs1)CC2	0.3	103.0	0.7	5.0	-1.1	13.3	nt	nt
O=C(NC(=S)Nc1ccc(N2CCOCC2)cc1)c1ccc(Cl)cc1	-0.8	98.0	-1.7	13.9*	0.7	2.0	1.7	1.8
Cc1ccccc1OCc1n(CC(=O)OC2CC(C)CCC2C(C)C)c2ccccc2[n+]1C (centres undefined)	-0.5	97.0	90.4*	23.2*	-5.3	-3.3	41.2*	27.3*
COC(=O)c1c(C)[nH]c(C(=O)OCc2ccc(F)cc2)c1C	-0.1	100.0	3.4	11.9*	-1.7	-1.5	1.1	6.8
Cc1cc(C)c2c(N)c(C(=O)Nc3ccccc3Br)sc2n1	-1.2	96.0	6.3	10.0*	-0.4	-0.6	-0.1	4.9
O=C(NC(=S)Nc1ccc(N2CCOCC2)cc1)c1cccs1	-0.2	99.0	0.1	-2.5	-0.7	5.2	nt	nt
O=C(/C=C/c1ccc(Cl)cc1)NC(=S)Nc1ccc(N2CCOCC2)c(Cl)c1	0.3	95.0	-3.4	15.0*	-1.5	11.0	7.2	4.5
CCCc1cc(NCCOCCO)n2c(nc3ccccc32)c1C#N	-0.2	94.0	-4.5	-0.7	0.5	5.8	nt	nt
Cc1ccccc1N=CC1=C(O)c2ccccc2C1=O	-0.1	94.0	-0.9	5.9	-1.3	-4.2	nt	nt
O=C(Cn1c(=O)n(CC2CCCO2)c(=O)c2ccccc21)c1ccc(Cl)c(Cl)c1 (centres undefined)	-0.9	93.0	1.8	10.7*	5.5	6.3	-0.5	3.4
CSc1nc2nccc(-c3ccc(-c4ccccc4)cc3)n2n1	-0.4	98.0	-0.6	10.7*	-1.0	19.5	1.5	4.1
COc1ccc(C)cc1C(=O)CCC(=O)N1CCN(c2ccccc2F)CC1	-0.4	108.0	3.6	-1.3	-0.6	-7.7	nt	nt
CC(=O)Nc1ccc(S(=O)(=O)NCC2(N3CCOCC3)CCCCC2)cc1	-0.5	94.0	-8.2	-1.4	-0.2	4.0	nt	nt
COc1cc(NC(=O)c2cc3ccccc3o2)c(OC)cc1Cl	-0.8	96.0	1.0	13.1*	2.9	3.4	7.7	8.4
CCOC(=O)C(=CNc1ccc2c(c1)nnn2-c1ccc(Cl)cc1)C(=O)OCC	0.2	98.0	-1.6	21.6*	0.9	11.2	23.4*	4.0
COc1ccccc1Cn1nnc2c(=O)[nH]c(C3CCN(C(=O)c4ccc(F)cc4)CC3)nc21	-0.1	98.0	-1.0	-0.9	5.7	4.5	nt	nt
COc1ccccc1-c1cc(NC(C)=O)c2ncc(-c3cccc(C(C)=O)c3)n2c1	-0.1	96.0	11.3	11.1*	-2.2	-17.5	17.5*	3.8
COc1ccc(NC(=O)CSc2ccc3nnc(-c4ccccn4)n3n2)cc1OC	-0.2	97.0	-0.4	1.8	-0.4	8.1	nt	nt
SMILES	TbMetRS inhib	ABCB6 inh 2	Granule exo inh	MC4R barr agon	hiPSC survival	MC4R antagonist	MC4R barr ag	MOR-DOR barr ag
Cn1c(CCNC(=O)c2cccs2)nnc1SCC(=O)Nc1nc(-c2ccccc2)cs1	-0.7	89.0	-1.1	-2.2	4.6	-1.1	nt	nt
COc1ccc(OC)c(NC(=O)c2cccc(N3C(=O)C4C5C=CC(C6CC56)C4C3=O)c2)c1 (centres undefined)	-0.2	95.0	13.5	-1.9	-0.6	7.1	nt	nt
COc1ccc(C2c3c(oc4ccc(Cl)cc4c3=O)C(=O)N2CCN2CCOCC2)cc1 (centres undefined)	-0.1	96.0	0.3	-2.7	-0.7	6.0	nt	nt
O=C(O)C(CCc1ccccc1)N1CCOCC1 (centres undefined)	-0.3	93.0	-2.2	-2.0	6.4	-0.9	nt	nt
Cc1cc(C(=O)COC(=O)CNC(=O)c2ccc(Cl)c(Cl)c2)c(C)n1Cc1ccco1	-1.7	111.0	20.2	11.7*	4.9	5.9	-3.0	3.1
COc1ccc2oc(-c3ccc(C)c(NC(=O)c4ccc(N5CCOCC5)c([N+](=O)[O-])c4)c3)nc2c1	-0.1	98.0	0.1	10.7*	-0.2	0.8	3.6	4.4
Cc1ccccc1OCc1nc(-c2ccc(NC(=O)c3cccs3)cc2)no1	-0.4	95.0	5.1	15.7*	-1.2	13.6	5.6	4.8
COc1ccc(NC(=O)c2cc(Br)ccc2Cl)c([N+](=O)[O-])c1	0.8	94.0	-3.0	11.4*	-1.3	-0.7	4.5	3.6
Cc1ccccc1OCc1nc(-c2ccc(NC(=O)c3ccco3)cc2)no1	-1.5	98.0	-1.6	22.9*	0.2	4.0	-0.3	4.6
COc1ccc(-n2c(-c3ccc(Cl)cc3)c[n+]3c2CCc2ccccc2-3)cc1	0.1	92.0	1.2	-2.6	-3.1	2.3	nt	nt
COc1ccc(-c2cnc3c(NC(C)=O)cc(-c4ccsc4)cn23)cc1OC	-0.1	120.0	7.7	11.3*	-2.6	5.1	14.6*	3.9
Cc1nn(-c2cccc(Cl)c2)c(Cl)c1/C=N/NC(=O)c1cccs1	0.3	95.0	3.8	24.6*	1.7	0.3	3.4	9.4
COc1ccccc1NC(=O)c1oc2ccccc2c1NC(=O)C1CC1	0.0	96.0	12.2	10.1*	0.7	12.5	2.5	2.7
COc1ccc(NC(=O)CNc2cc(S(=O)(=O)N3CCOCC3)ccc2NCC2CCCO2)cc1 (centres undefined)	1.3	121.0	-4.4	0.1	1.5	22.8	nt	nt

Source: PubChem BioAssay
